These results are taken from ChEMBL document CHEMBL4028909, “Discovery of an Orally Bioavailable Benzofuran Analogue That Serves as a β-Amyloid Aggregation Inhibitor for the Potential Treatment of Alzheimer's Disease” (J Med Chem, 2018).

As a reminder, the IC50 is the midpoint of a concentration-inhibition curve. A word on the bioavailability: it is the share of a dose that reaches the circulation, judged against a reference dose that is usually intravenous. The Cmax is the highest concentration seen after dosing. In general, Tmax refers to the time from dosing to the highest level. The ED50 is the dose at which the effect has come halfway, by size or by number of responders. The term AUC denotes concentration integrated over time.

Molecules are shown by their SMILES. Calls of active or inactive are those of the source. The rule behind the calls is not given here.

One data set addresses T1, Cytochrome P450 2C8 (Homo sapiens, UniProt P10632).
T1 sequence (P10632 whole entry): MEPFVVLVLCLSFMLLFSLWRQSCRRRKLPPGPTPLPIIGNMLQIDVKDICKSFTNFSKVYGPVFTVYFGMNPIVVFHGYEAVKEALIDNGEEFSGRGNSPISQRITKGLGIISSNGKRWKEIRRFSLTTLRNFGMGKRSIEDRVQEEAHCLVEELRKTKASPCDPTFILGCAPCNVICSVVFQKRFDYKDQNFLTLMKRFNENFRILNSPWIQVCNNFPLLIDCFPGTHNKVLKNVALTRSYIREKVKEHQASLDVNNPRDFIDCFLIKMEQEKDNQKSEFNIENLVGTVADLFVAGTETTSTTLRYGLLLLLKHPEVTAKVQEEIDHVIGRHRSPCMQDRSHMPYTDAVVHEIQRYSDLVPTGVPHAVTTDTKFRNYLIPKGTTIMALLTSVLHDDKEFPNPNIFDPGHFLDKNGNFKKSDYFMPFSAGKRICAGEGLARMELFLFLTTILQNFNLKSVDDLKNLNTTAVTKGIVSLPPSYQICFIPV
Nature of the data set: Inhibition of CYP2C8 in human liver microsomes preincubated for 5 mins followed by addition of NADPH generating system measured after 20 mins by LC-MS/MS analysis. The format is ADME. Summed up: (§1)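 Inhibition of each CYP isozyme (1A2, 2A6, 2C8, 2C9, 2C19, 2D6, 3A4) was measured in human liver microsomes. IC50 values were reported in μM.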
For orientation: Microsomes from liver hold many membrane-bound enzymes, among them those of drug oxidation.

Data set [1] is described as follows: Oral bioavailability in dog. The following applies: in vivo. The format is ADME, organism-based, Canis lupus familiaris.
Data set [2] in a line: Ratio of AUC in ICR mouse brain to AUC in ICR mouse plasma at 10 mg/kg, po measured at 1 hr. To be noted: read-out: Ratio AUC. The format is ADME, organism-based. Summed up:
(§2)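 ICR mice (n=3) given a single oral dose of 10 mg/kg. Brain and plasma were sampled over nine hours, at 0.333, 1, 3, 6 and 9 h. Kp was calculated as AUC_brain/AUC_plasma.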

Data set [3] in a line: Cmax in mouse at 3 mg/kg, po. The format is ADME, organism-based. Also on record: dose 3 mg/kg, route oral. The following applies: in vivo. Summed up:
(§3)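 Mice received a single dose of 3 mg/kg i.v. or 3, 10 or 30 mg/kg orally. Plasma concentration-time profiles were analysed for AUC from zero to infinity and to the last measured time (hr*ng/mL), Cmax (ng/mL, C0 after i.v.), Tmax and terminal half-life (hr), and oral bioavailability (%).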

The nature of data set [4]: Half-life in po dosed monkey. To be noted: rhesus monkey, in vivo.
Data set [5] is described as follows: Tmax in mouse at 10 mg/kg, po. The format is ADME, organism-based. To be noted: in vivo. The procedure, abridged: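 Mouse pharmacokinetics: single i.v. dose of 3 mg/kg, or oral doses of 3, 10 and 30 mg/kg. Plasma concentration–time curves gave T1/2 (terminal, hr), Tmax (hr), Cmax, AUC and bioavailability (%).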
The test system of data set [6] is Mus musculus. Nature of the data set: Reversal of cognitive deficit in amyloid beta (1 to 42)-treated Alzheimer's disease ICR mouse model assessed as increase in step-through latency time administered orally for 3 consecutive days by passive avoidance test. The format is functional. Summed up:
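Acute AD model: preformed Aβ aggregates injected into the brains of normal mice. Compound given orally for three consecutive days, then step-through passive avoidance was tested by a standard protocol. Read-out is step-through latency (sec), compared against control and vehicle groups.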

A short description of data set [7]: Ratio of AUC in ICR mouse brain to AUC in ICR mouse plasma at 10 mg/kg, po measured at 6 hrs. To be noted: read-out: Ratio AUC. The format is ADME, organism-based. Summed up:
as §2

Data set [8] in a line: Cmax in mouse at 30 mg/kg, po. More on the design: dose 30 mg/kg, route oral. The format is ADME, organism-based. The following applies: in vivo. Summed up: as §3
Data set [9] deals with Amyloid-beta precursor protein (Homo sapiens) (UniProt P05067). The experiment in a line: Inhibition of HFIP-pretreated amyloid beta (1 to 42) (unknown origin) aggregation after 1 hr by transmission electron microscopic method.
Data set [10] deals with Mus musculus. Nature of the data set: Antiamyloidogenic activity in double APP/PS1 transgenic Alzheimer's disease mouse model assessed as amyloid beta (1 to 42) levels in brain at 100 mg/kg, po qd administered for 8 weeks by sandwich ELISA relative to control. The format is functional. The procedure, abridged: (§4)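 APP/PS1 mice, 29 weeks old, were dosed orally once daily for eight weeks at 30 or 100 mg/kg, with a vehicle group. Brain tissue was homogenized and amyloid fibrils were solubilized to monomers. Aβ1-40 and Aβ1-42 were then quantified by immunoassay with antibodies specific to monomeric Aβ.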
In general terms: An ELISA detects its analyte on a solid surface through an enzyme-linked reagent.

Data set [11] is described as follows: Oral bioavailability in mouse at 30 mg/kg. The format is ADME, organism-based. To be noted: in vivo. The procedure, abridged: as §3
The target in another data set is Cytochrome P450 2C19 (Homo sapiens, UniProt P33261). The experiment in a line: Inhibition of CYP2C19 in human liver microsomes preincubated for 5 mins followed by addition of NADPH generating system measured after 20 mins by LC-MS/MS analysis. The format is ADME. The procedure, abridged: as §1
Data set [12] in a line: Initial concentration in mouse at 3 mg/kg, iv. The format is ADME, organism-based. The following applies: in vivo. The procedure, abridged: as §3
Data set [13] deals with Mus musculus. Nature of the data set: Reversal of cognitive deficit in amyloid beta (1 to 42)-treated Alzheimer's disease ICR mouse model assessed as increase in spatial memory function by measuring spontaneous alternation at 10 mg/kg, po administered for 3 consecutive days by Y maze test relative to control. The format is functional. The procedure, abridged: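 Acute AD model: preformed Aβ aggregates injected directly into the brains of normal mice to induce acute neurotoxicity. Compound given orally for three consecutive days, then the Y-maze was run. Read-out is percentage of spontaneous alternation, compared against normal and vehicle-treated mice.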

The nature of data set [14]: AUC in po dosed dog. The format is ADME, organism-based, Canis lupus familiaris. The following applies: in vivo.
Data set [15] is described as follows: Ratio of AUC in ICR mouse brain to AUC in ICR mouse plasma at 10 mg/kg, po measured at 3 hrs. The format is ADME, organism-based. To be noted: read-out: Ratio AUC. Summed up:
as §2

Data set [16] concerns Mus musculus. The experiment in a line: Antiamyloidogenic activity in po dosed double APP/PS1 transgenic Alzheimer's disease mouse model assessed as decrease in amyloid beta (1 to 40) levels in brain administered as qd for 8 weeks by sandwich ELISA. The format is functional, organism-based. The procedure, abridged:
as §4

Amyloid-beta precursor protein (Homo sapiens), sequence (P05067 whole entry): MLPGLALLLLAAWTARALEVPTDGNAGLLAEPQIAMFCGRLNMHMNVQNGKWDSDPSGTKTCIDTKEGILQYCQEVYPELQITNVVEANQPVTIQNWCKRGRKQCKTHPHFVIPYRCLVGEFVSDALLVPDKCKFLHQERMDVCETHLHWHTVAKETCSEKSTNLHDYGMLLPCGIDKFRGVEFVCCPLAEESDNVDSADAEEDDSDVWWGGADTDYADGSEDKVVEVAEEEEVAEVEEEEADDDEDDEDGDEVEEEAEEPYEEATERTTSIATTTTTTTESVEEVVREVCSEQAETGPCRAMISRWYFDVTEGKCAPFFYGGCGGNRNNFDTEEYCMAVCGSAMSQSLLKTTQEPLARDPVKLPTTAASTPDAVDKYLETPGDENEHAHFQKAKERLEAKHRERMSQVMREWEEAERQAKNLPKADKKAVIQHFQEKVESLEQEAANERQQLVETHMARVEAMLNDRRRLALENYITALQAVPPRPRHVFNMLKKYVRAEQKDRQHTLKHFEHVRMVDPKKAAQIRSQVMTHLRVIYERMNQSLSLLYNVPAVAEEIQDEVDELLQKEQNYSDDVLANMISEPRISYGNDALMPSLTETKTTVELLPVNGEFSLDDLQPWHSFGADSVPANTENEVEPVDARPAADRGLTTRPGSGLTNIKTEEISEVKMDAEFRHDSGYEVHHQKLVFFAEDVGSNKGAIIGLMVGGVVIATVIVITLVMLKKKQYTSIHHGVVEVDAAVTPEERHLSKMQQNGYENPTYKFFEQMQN
Cytochrome P450 2C19, sequence (P33261 whole entry): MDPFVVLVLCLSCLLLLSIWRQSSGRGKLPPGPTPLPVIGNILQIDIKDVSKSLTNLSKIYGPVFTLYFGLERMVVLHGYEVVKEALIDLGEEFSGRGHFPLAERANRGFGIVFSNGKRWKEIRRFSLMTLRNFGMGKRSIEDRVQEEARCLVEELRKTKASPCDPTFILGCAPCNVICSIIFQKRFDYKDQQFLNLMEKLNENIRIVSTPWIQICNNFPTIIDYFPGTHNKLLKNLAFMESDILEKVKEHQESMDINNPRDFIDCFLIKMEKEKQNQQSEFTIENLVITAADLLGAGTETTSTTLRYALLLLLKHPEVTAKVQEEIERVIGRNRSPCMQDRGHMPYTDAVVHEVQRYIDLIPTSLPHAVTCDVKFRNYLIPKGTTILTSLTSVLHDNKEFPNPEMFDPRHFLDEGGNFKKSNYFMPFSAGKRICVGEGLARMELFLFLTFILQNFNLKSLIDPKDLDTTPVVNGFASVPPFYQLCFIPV

Regarding `COCCCc1ccc2oc(-c3ccc(OC)c(OC)c3)cc2c1`, the IC50 against Cytochrome P450 2C8 is 31.4 µM; against Cytochrome P450 2C19, over 50 µM. Moreover, the bioavailability amounted to 25% in data set [1] and 79.1% in data set [11]. For the same molecule, in data set [2], the Kp at 1 h stood at 1.5. In addition, the Cmax in data set [3] amounted to 102 ng/mL; in data set [8] it was 1700 ng/mL. Further, the t1/2 in data set [4] was 12.9 h. Further, the Tmax in data set [5] was determined as 0.7 h. The Activity entry with Mus musculus [6] was “Dose-dependent effect”; in the data set with Mus musculus [10] it was 70%; in the data set with Mus musculus [13], 73.07%; with Mus musculus [16] it was “Dose-dependent effect”. For the same molecule, the ED50 in the data set with Mus musculus [6] (po) worked out at 0.19 mg/kg. In data set [7], the Kp at 6 h came out at 1.2. Besides, the inhibition entry in data set [9] was “Active”. The molecule also registered a C0 in [12] of 4870 ng/mL. In data set [14], the AUC was 4190 ng·h/mL. Besides, in data set [15], the Kp at 3 h was found to be 1.2.
